The source of these data is ChEMBL document CHEMBL1133254, “One-pot synthesis and biological evaluation of aspergillamides and analogues” (Bioorg Med Chem Lett, 2000).

SMILES strings stand for the structures. ≈ marks a conversion by molar mass, not a printed value. Calls of active or inactive are those of the source. No cut-off for these calls is given here.

The subject of one assay is Candida albicans. Kind of assay: Compound ( at <100 uM) was tested for growth inhibition against Candida albicans. It counts as functional.
In assay [1] the test system is MCF7. Kind of assay: Compound was tested for cytotoxicity against MCF-7 cell line; Active. It counts as functional, cell-based. To be noted: Homo sapiens.
The test system of assay [2] is MCF7. Kind of assay: Inhibitory concentration against MCF-7 cell line. It counts as functional, cell-based. The following applies: Homo sapiens. The procedure, abridged: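 MCF-7 cells maintained in RPMI-1640 with 5% FCS at 37 °C under 5% CO2. Test material came from dilution plates prepared from the one-pot Ugi synthesis plates. Each sample was screened at five concentrations, and an approximate IC50 was estimated from the results.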

A further assay concerns Staphylococcus aureus. Kind of assay: Compound ( at <100 uM) was tested for growth inhibition against Staphylococcus aureus. It counts as functional.
For the next assay, the system named is Bacillus subtilis. Kind of assay: Compound ( at <100 uM) was tested for growth inhibition against Bacillus subtilis. Format: functional.
Another assay concerns HCT-116. The experiment in a line: Cytotoxicity against HCT 116 cell line. The following applies: Homo sapiens. It counts as functional, cell-based.

Molecule `CC(=O)NCC(=O)N1C(C(=O)N/C=C\c2c[nH]c3ccccc23)CSC1(C)C` (stereo unspecified) returned an Inhibition in the assay with Candida albicans of 100%.
As to `CC(=O)NCC(=O)N(CCc1c[nH]c2ccccc12)CC(=O)N/C=C\c1c[nH]c2cc(OCc3ccccc3)ncc12`, the Cytotoxicity entry in the assay on MCF7 [1] was “Active”.
Turning to `CC(=O)N1CCC[C@H]1C(=O)N(C1CCCCC1)C1(C(=O)N/C=C\c2c[nH]c3ccccc23)CCCCC1`, in the assay with MCF7 [2], 400 nM corresponded to half-maximal inhibition (IC50).
Consider `CC(=O)N[C@H](CC(C)C)C(=O)N(CCCCCO)C1(C(=O)N/C=C\c2c[nH]c3cc(OCc4ccccc4)ncc23)CCN(Cc2ccccc2)CC1`, for which the Cytotoxicity entry with MCF7 [1] is “Active”.
The molecule `CC(=O)N[C@H](CC(C)C)C(=O)N(C)C(Cc1ccccc1)C(=O)N/C=C\c1c[nH]c2cc(OCc3ccccc3)ncc12` (stereo partly specified) had an Inhibition with Candida albicans of 100%.
As to `CC(=O)NCC(=O)N(CCCCCO)C1(C(=O)N/C=C\c2c[nH]c3ccccc23)CCN(Cc2ccccc2)CC1`, in the assay with Candida albicans, the Inhibition is on record as 100%.
In the assay on MCF7 [2], `CC(=O)N[C@H](CC(C)C)C(=O)N(CCc1c[nH]c2ccccc12)CC(=O)N/C=C\c1c[nH]c2ccccc12` returned a half-maximal inhibitory concentration (IC50) of 49900 nM.
In the case of `CC(=O)N[C@H](CC(C)C)C(=O)N(CCc1c[nH]c2ccccc12)CC(=O)N/C=C\c1c[nH]c2cc(OCc3ccccc3)ncc12`, the Inhibition in the assay on Staphylococcus aureus and in the assay with Bacillus subtilis was 100% each time.
The molecule `CCC(C)CC(C(=O)N/C=C\c1c[nH]c2ccccc12)N(C)Cc1ccc(O)cc1` (stereo unspecified) [ARAGILAMIDE] registered an IC50 in the assay on HCT-116 of 16 µg/mL (≈ 39.5 µM).
For `CC(=O)N1CCCC1C(=O)N(C)C(Cc1ccccc1)C(=O)N/C=C\c1c[nH]c2cc(OCc3ccccc3)ncc12` (stereo unspecified), the Cytotoxicity entry in the assay with MCF7 [1] is “Active”. For the same molecule, the IC50 in the assay on MCF7 [2] is 1900 nM.
Turning to `CC(=O)N1CCC[C@@H]1C(=O)N(CCc1c[nH]c2ccccc12)CC(=O)N/C=C\c1c[nH]c2cc(OCc3ccccc3)ncc12`, the Inhibition in the assay with Staphylococcus aureus and in the assay with Bacillus subtilis was 100% in each case.
On to `CC(=O)N[C@H](CC(C)C)C(=O)N(C)C(Cc1ccccc1)C(=O)N/C=C\c1c[nH]c2ccccc12` (stereo partly specified), for which half-maximal inhibition in the assay with MCF7 [2] (IC50) required 300 nM.
Turning to `CC(=O)NCC(=O)N1C(C(=O)N/C=C\c2c[nH]c3cc(OCc4ccccc4)ncc23)CSC1(C)C` (stereo unspecified), in the assay on MCF7 [1], the Cytotoxicity result was “Active”.
As for `CC(=O)NCC(=O)N(CCc1c[nH]c2ccccc12)CC(=O)N/C=C\c1c[nH]c2ccccc12`, 4100 nM corresponded to half-maximal inhibition in the assay on MCF7 [2] (IC50).
Consider `CC(=O)NC(C(=O)N(C)C(C(=O)N/C=C\c1c(CC=C(C)C)[nH]c2ccccc12)C(C)C)C(C)C` (stereo unspecified), for which, in the assay with HCT-116, the 50% inhibitory concentration (IC50) came to 16 µg/mL (≈ 33.3 µM).
`CC(=O)N[C@H](CC(C)C)C(=O)N1C(C(=O)N/C=C\c2c[nH]c3cc(OCc4ccccc4)ncc23)CSC1(C)C` (stereo partly specified): the Inhibition in the assay on Staphylococcus aureus and in the assay on Bacillus subtilis was 100% each time. In addition, in the assay with MCF7 [1], the Cytotoxicity entry is “Active”.
For the molecule `O=C(/C=C/c1c[nH]c2ccccc12)N/C=C/c1c[nH]c2ccccc12` [CHONDRIAMIDE A], in the assay on HCT-116, the IC50 came out at 16 µg/mL (≈ 48.9 µM).
Turning to `CC(=O)NCC(=O)N(CCCCCO)C1(C(=O)N/C=C\c2c[nH]c3cc(OCc4ccccc4)ncc23)CCN(Cc2ccccc2)CC1`, in the assay with MCF7 [1], the Cytotoxicity result is “Active”.
Take `CC(=O)N[C@H](CC(C)C)C(=O)N1C(C(=O)N/C=C\c2c[nH]c3ccccc23)CSC1(C)C` (stereo partly specified): the Inhibition in the assay with Staphylococcus aureus and in the assay on Bacillus subtilis was 100% in each case.
`CC(=O)NC(CC(C)C)C(=O)N(C)C(Cc1ccccc1)C(=O)N/C=C\c1c[nH]c2ccccc12` (stereo unspecified) had a concentration for half-maximal inhibition (IC50) in the assay with HCT-116 of 16 µg/mL (≈ 33.7 µM).
